SMILES strings stand for the structures. pKi: −log10 of the molar value.

In experiment [1] the target is GABA-A receptor; anion channel. In words: Displacement of [3H]flumazenil from bovine benzodiazepine receptor GABA-A channel of brain membranes. On the set-up: species or system Bos taurus.
The target in experiment [2] is GABA-A receptor; alpha-1/beta-2/gamma-2 (Rattus norvegicus, UniProt P18508+P62813+P63138). As to the kind of experiment: Displacement of [3H]flumazenil from rat GABA-A Gamma-aminobutyric acid A receptor alpha-1-beta-2-gamma-2 expressed in HEK293 cells. It is filed as cell-based. Summed up: (§1)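 HEK293 cells stably expressing each rat subtype, grown in DMEM/F-12 with 10% FBS at 37 °C, 5% CO2. Harvested cells were homogenized in 10 mM potassium phosphate pH 7.4 and spun at 48 000g for 30 min at 4 °C. Pellets were washed and resuspended with 100 mM KCl. Ki from three determinations.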
Sequence of GABA-A receptor; alpha-1/beta-2/gamma-2 (P18508 whole entry): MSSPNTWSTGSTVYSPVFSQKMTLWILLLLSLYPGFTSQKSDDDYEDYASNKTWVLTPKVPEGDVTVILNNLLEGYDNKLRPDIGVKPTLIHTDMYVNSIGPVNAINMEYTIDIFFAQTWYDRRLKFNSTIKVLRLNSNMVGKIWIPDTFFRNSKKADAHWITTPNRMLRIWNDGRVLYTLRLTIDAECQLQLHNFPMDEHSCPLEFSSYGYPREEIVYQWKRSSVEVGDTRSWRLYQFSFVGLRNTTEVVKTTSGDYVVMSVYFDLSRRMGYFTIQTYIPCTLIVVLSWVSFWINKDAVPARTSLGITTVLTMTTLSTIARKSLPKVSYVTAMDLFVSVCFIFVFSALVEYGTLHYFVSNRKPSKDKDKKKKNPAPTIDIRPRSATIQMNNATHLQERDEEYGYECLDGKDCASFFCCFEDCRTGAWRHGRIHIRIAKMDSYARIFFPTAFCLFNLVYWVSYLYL
Sequence of GABA-A receptor; alpha-1/beta-2/gamma-2 (P62813 whole entry): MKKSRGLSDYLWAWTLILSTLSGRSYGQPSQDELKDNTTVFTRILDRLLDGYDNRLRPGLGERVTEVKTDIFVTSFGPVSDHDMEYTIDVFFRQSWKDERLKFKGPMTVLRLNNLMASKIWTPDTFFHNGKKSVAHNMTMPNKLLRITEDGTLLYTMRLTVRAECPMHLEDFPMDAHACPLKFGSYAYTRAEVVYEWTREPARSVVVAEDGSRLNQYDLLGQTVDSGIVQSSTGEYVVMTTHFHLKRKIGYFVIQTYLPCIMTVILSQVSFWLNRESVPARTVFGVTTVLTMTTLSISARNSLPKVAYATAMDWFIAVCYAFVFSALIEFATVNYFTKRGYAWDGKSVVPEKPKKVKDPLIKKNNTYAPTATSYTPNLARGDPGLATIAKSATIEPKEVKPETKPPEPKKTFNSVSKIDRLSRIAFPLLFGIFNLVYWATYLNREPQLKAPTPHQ
Sequence of GABA-A receptor; alpha-1/beta-2/gamma-2 (P63138 whole entry): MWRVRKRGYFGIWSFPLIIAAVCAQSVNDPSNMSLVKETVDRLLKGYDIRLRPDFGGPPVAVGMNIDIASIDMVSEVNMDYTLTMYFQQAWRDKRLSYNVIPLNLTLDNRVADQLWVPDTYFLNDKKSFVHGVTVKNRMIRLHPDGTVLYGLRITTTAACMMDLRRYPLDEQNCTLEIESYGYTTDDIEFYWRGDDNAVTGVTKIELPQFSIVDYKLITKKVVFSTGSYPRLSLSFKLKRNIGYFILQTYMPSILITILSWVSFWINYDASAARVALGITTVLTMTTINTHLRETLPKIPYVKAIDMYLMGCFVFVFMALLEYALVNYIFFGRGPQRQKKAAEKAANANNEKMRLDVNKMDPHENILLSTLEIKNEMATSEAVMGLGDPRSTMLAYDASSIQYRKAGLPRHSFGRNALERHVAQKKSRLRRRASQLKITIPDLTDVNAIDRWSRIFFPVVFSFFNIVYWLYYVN

In experiment [3] the target is GABA A receptor alpha-2/beta-2/gamma-2 (Rattus norvegicus, UniProt P18508+P23576+P63138). As to the kind of experiment: Displacement of [3H]flumazenil from rat GABA-A Gamma-aminobutyric acid A receptor alpha-2-beta-2-gamma-2 expressed in HEK293 cells. The class given is cell-based. The method in brief:
as §1
For orientation: Loss of bound radioactivity is the signal in a displacement assay; it reports binding, not function.

For experiment [4], the target named is GABA A receptor alpha-5/beta-3/gamma-2 (Rattus norvegicus, UniProt P18508+P19969+P63079). In words: Displacement of [3H]flumazenil from rat GABA-A Gamma-aminobutyric acid A receptor alpha-5-beta-3-gamma-2 expressed in HEK293 cells. The class given is cell-based. The method in brief:
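HEK293 cells stably expressing each rat subtype, grown in DMEM/F-12 with 10% FBS at 37 °C, 5% CO2. Harvested cells were homogenized in 10 mM potassium phosphate pH 7.4 and spun at 48 000g for 30 min at 4 °C. Pellets were washed and resuspended with 100 mM KCl. Incubated with [3H]flumazenil 1-2 nM and compound 10-9-10-5 M for 1 h at 4 °C. […] Ki from three determinations.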

Sequence of GABA A receptor alpha-2/beta-2/gamma-2 (P18508 whole entry): as the sequence (P18508 whole entry) above
Sequence of GABA A receptor alpha-2/beta-2/gamma-2 (P23576 whole entry): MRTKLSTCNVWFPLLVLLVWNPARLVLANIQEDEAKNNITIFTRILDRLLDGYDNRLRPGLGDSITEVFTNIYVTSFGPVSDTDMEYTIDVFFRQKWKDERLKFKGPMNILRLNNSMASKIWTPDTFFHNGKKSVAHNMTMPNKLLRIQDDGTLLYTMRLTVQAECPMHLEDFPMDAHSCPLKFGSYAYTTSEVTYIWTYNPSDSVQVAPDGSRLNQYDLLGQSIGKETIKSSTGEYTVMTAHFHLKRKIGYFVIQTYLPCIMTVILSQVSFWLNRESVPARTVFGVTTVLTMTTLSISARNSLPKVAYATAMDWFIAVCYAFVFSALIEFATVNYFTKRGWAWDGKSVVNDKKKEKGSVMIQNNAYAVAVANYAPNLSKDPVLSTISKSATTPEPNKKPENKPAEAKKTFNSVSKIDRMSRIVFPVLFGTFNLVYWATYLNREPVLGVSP
Sequence of GABA A receptor alpha-2/beta-2/gamma-2 (P63138 whole entry): as the sequence (P63138 whole entry) above
Sequence of GABA A receptor alpha-5/beta-3/gamma-2 (P18508 whole entry): as the sequence (P18508 whole entry) above
Sequence of GABA A receptor alpha-5/beta-3/gamma-2 (P19969 whole entry): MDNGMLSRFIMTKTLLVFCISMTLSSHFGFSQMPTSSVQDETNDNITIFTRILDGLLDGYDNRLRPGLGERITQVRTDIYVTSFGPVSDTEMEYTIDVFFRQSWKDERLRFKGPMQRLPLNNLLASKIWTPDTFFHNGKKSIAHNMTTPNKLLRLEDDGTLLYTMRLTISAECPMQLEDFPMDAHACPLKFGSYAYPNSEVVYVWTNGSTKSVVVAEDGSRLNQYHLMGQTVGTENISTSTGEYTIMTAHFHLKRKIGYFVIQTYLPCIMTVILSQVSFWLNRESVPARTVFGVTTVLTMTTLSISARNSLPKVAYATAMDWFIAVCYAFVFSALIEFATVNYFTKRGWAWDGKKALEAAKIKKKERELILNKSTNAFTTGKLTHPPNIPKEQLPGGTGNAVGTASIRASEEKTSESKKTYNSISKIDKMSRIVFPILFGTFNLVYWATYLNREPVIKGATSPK
Sequence of GABA A receptor alpha-5/beta-3/gamma-2 (P63079 whole entry): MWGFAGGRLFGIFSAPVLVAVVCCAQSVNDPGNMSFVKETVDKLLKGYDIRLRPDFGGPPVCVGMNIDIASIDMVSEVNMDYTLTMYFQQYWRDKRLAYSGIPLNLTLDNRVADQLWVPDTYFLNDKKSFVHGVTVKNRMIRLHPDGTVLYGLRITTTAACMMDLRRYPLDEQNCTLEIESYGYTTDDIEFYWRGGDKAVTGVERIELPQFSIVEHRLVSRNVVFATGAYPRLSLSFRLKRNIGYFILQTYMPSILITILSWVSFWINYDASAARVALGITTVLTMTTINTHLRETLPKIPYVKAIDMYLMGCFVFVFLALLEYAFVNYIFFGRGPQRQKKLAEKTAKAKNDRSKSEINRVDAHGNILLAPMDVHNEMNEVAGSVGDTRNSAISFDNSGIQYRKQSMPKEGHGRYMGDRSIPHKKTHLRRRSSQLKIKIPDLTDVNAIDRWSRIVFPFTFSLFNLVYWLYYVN

In general, pKi refers to −log10 of the Ki, conventionally taken in molar units. A high value points to a small Ki. Consider `Cc1ccc(-c2nn3c(=O)[nH]c4ccccc4n3c2=O)cc1`, for which the negative logarithm of the Ki (pKi) in experiment [1] is 6.21. With `COc1ccc(-c2nn3c(=O)[nH]c4ccc(Cl)cc4n3c2=O)cc1`, the pKi in experiment [2] is 8.74; in experiment [3], 7.74; in experiment [4] it was 8.12; in experiment [1], 8.22. Regarding `O=c1[nH]c2ccc(Cl)cc2n2c(=O)c(-c3ccc(F)cc3)nn12`, in experiment [1], the pKi is 7.25. Take `O=c1[nH]c2ccccc2n2c(=O)c(-c3ccc(F)cc3)nn12`: the pKi in experiment [1] was 7.27. On to `COc1ccc(-c2nn3c(=O)[nH]c4ccccc4n3c2=O)cc1`, for which the pKi in experiment [2] was 8.42; in experiment [3], 7.84; in experiment [4], 7.76; in experiment [1], 7.96. On to `O=c1[nH]c2ccccc2n2c(=O)c(-c3ccccc3)nn12`, for which the pKi in experiment [2] is 8.04; in experiment [3], 7.56; in experiment [4], 7.62; in experiment [1], 7.66. `Cc1ccc(-c2nn3c(=O)[nH]c4ccc(Cl)cc4n3c2=O)cc1` had a pKi in experiment [1] of 6.73. Still for that read-out and setting: for `O=c1[nH]c2ccccc2n2c(=O)c(-c3ccc(Cl)cc3)nn12` the value was 6.77; for `O=c1[nH]c2ccccc2n2c(=O)c(-c3ccc(Br)cc3)nn12`, 6.65. Still for that read-out and setting: then `O=c1[nH]c2ccccc2n2c(=O)c(-c3ccccc3F)nn12`, with less than 5.00. `COc1ccc(-c2nn3c(=O)[nH]c4ccccc4n3c2=O)cc1OC` showed a pKi in experiment [1] of less than 5.00. `O=c1[nH]c2ccc(Cl)cc2n2c(=O)c(-c3ccc(Cl)cc3)nn12` showed a pKi in experiment [1] of 7.42. On to `O=c1[nH]c2ccc(Cl)cc2n2c(=O)c(-c3ccccc3)nn12`, for which the pKi in experiment [2] is 8.76; in experiment [3], 7.86; in experiment [4], 7.99; in experiment [1], 8.55.

In turn, `O=C1CN=C(c2ccccc2Cl)c2cc([N+](=O)[O-])ccc2N1` [CLONAZEPAM] gave a pKi in experiment [1] of 9.07.

These data come from ChEMBL document CHEMBL1144412, “High affinity central benzodiazepine receptor ligands: synthesis and biological evaluation of a series of phenyltriazolobenzotriazindione derivatives” (J Med Chem, 2005).
